The record followed here is article PMC10829792 (Cell Reports Medicine, 2024).

Data set [1] deals with U2932 cells. The data set can be described thus: Cell viability, trypan blue assay. Format: cell-based, human. The settings on record: U2932 cells treated with only romidepsin (10 nM) or γPNA2-NLS (8 μM).
Data set [2] deals with Raji cells. As to the kind of experiment: Cell viability, trypan blue assay. The settings on record: romidepsin with or without γPNA2-NLS, mean, n = 3. The class given is cell-based, human.
The subject of data set [3] is U2932 xenograft mice. As to the kind of experiment: Tumor growth and survival study in U2932 xenograft mice. The class given is in vivo, mouse. The settings on record: romidepsin 1 mg/kg i.p. on days 0 and 6, n = 8. In a few lines: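 Mice bearing U2932 tumours of 100–150 mm³ were randomised. Romidepsin 1 mg/kg i.p. on days 0 and 6, and test compound 5 mg/kg on days 1, 4, 7 and 10, alone or combined. Vehicle group included.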

Data set [4] concerns DLBCL patient-derived xenograft (PDX) mice. As to the kind of experiment: Tumor growth in DLBCL PDX mice. The class given is in vivo, mouse. As to conditions: γPNA2-NLS 5 mg/kg, romidepsin 1 mg/kg i.p., n = 5 per group. In a few lines: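 DLBCL PDX fragments were serially implanted, reharvested at ~1500 mm³, and grouped at 100–150 mm³. Dosing followed the U2932 xenograft regimen: romidepsin 1 mg/kg i.p. days 0 and 6; test compound 5 mg/kg days 1, 4, 7 and 10. Body weight and tumour volume were recorded daily. Endpoint was tumour volume 1800–2000 mm³.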

Data set [5] concerns DLBCL PDX tumors. The data set can be described thus: Histology and immunohistochemistry. As to conditions: romidepsin study, n = 2 mice per group, n > 4 images. The class given is in vivo, mouse. The procedure, abridged:
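DLBCL PDX mice grouped at tumour volume 100–150 mm³. Romidepsin 1 mg/kg i.p. on days 0 and 6; test compound 5 mg/kg on days 1, 4, 7 and 10. Mice euthanized at 1800–2000 mm³.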

Data set [6] deals with γH2AX in HeLa cells. As to the kind of experiment: γH2AX foci assay, immunofluorescence. The settings on record: 24 h, γPNA2-NLS 8 μM, bleomycin 50 and 150 μM. Format: cell-based, human. The procedure, abridged: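 HeLa cells were seeded at 100,000/well and exposed for 24 h to test compound (8 μM) or bleomycin (50 and 150 μM). Nuclei were stained with NucBlue (25 min, 37°C). Cells were fixed in 4% PFA (10 min, RT), permeabilised with 0.1% Triton X in PBS, and stained with PE-conjugated anti-γH2AX (2 h, 37°C). Read-out was fluorescence microscopy.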

`C/C=C1\NC(=O)[C@H]2CSSCC/C=C/[C@H](CC(=O)N[C@H](C(C)C)C(=O)N2)OC(=O)[C@H](C(C)C)NC1=O` [romidepsin]: the “viability, day 4, single treatments” value in data set [1] is recorded as 50 % viability. Also, in data set [2], the “reduction in viability, day 4” value came out at 58%. Also, the “reduction of tumor growth” value in data set [3] came to 2 fold. Further, in data set [4], the “lower tumor volumes / decrease on day 35” value is reported as 1.3 fold. Further, the “caspase-3 activation, fold increase” value in data set [5] is recorded as about 5 fold.

For the compound bleomycin, the γH2AX immunofluorescence staining result in data set [6] is recorded as “increased γH2AX-positive nuclei”.
